{"source": "ChEMBL document CHEMBL5614410", "about": "“Design, Synthesis, and Evaluation of p53Y220C Acetylation Targeting Chimeras (AceTACs)” (J Med Chem, 2024)", "key": {"[1]": {"system": "CREB-binding protein/Histone acetyltransferase p300/Cellular tumor antigen p53 (Homo sapiens), P04637+Q09472+Q92793 [Y220C]", "assay": "AceTAC activity at FLAG-tagged p53Y220C mutant (unknown origin) expressed in human NCI-H1299 cells expressing p300/CBP and transfected with p300 siRNA assessed as increase in p53 acetylation at lysine 382 residue at 1 to 10 uM incubated for 24 hrs by western blot analysis", "type": "cell-based", "settings": "dose 1-10 µM", "how_it_was_run": "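NCI-H1299 cells stably expressing p53Y220C were given control or p300 siRNA, then treated at 0, 1 or 10 μM for 24 h. Lysates were Western blotted for p53 and p53K382ac. The acetylation level was normalised to vinculin and quantified from two independent experiments.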"}, "[2]": {"system": "CREB-binding protein/Histone acetyltransferase p300/Cellular tumor antigen p53 (Homo sapiens), P04637+Q09472+Q92793 [Y220C]", "assay": "Induction of interaction between FLAG-tagged p53Y220C mutant (unknown origin) and p300/CBP expressed in human NCI-H1299 cells at 10 uM pretreated for 2 hrs with p53Y220C mutant binder, PK9328 followed by incubation with compound for 18 hrs by co-immunoprecipitation analysis", "type": "cell-based", "how_it_was_run": "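NCI-H1299 (p53Y220C) cells were pretreated for 2 h with a 10 μM p53Y220C binder or a 10 μM p300 binder, then given compound at 3 μM for 18 h. p53-FLAG pull-down was followed by Western blot analysis.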"}, "[3]": {"system": "CREB-binding protein/Histone acetyltransferase p300/Cellular tumor antigen p53 (Homo sapiens), P04637+Q09472+Q92793 [Y220C]", "assay": "AceTAC activity at FLAG-tagged p53Y220C mutant (unknown origin) expressed in human NCI-H1299 cells expressing p300/CBP assessed as increase in p53 acetylation at lysine 382 residue at 10 uM pretreated for 2 hrs with p53Y220C mutant binder, PK9328 followed by incubation with compound for 18 hrs by western blot analysis", "type": "cell-based"}, "NCI-H1299": {"system": "NCI-H1299", "assay": "Antiproliferative activity against p53-null human NCI-H1299 cells assessed as reduction in cell viability at 0.47 to 15 uM incubated for 3 days by WST-8 assay", "type": "functional, cell-based", "settings": "dose 0.47-15 µM, time 3.0 day", "how_it_was_run": "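p53-null NCI-H1299 cells were exposed to compound across the concentration series for 72 h before the viability read-out. Data are mean ± SD from three independent experiments.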"}, "[4]": {"system": "CREB-binding protein/Histone acetyltransferase p300/Cellular tumor antigen p53 (Homo sapiens), P04637+Q09472+Q92793 [Y220C]", "assay": "AceTAC activity at FLAG-tagged p53Y220C mutant (unknown origin) expressed in human NCI-H1299 cells expressing p300/CBP assessed as upregulation of p21 mRNA expression at 3 uM incubated for 24 hrs by RT-qPCR analysis", "type": "cell-based", "how_it_was_run": "(§1)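 NCI-H1299 p53Y220C cells were treated with DMSO or compound at 3 μM for 24 h. mRNA of p53-target genes was measured by RT-qPCR, normalised to GAPDH and expressed relative to DMSO control. Values are mean ± SD of three independent experiments.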"}, "[5]": {"system": "CREB-binding protein/Histone acetyltransferase p300/Cellular tumor antigen p53 (Homo sapiens), P04637+Q09472+Q92793 [Y220C]", "assay": "AceTAC activity at FLAG-tagged p53Y220C mutant (unknown origin) expressed in human NCI-H1299 cells expressing p300/CBP assessed as upregulation of GADD45A mRNA expression at 3 uM incubated for 24 hrs by RT-PCR analysis", "type": "cell-based", "how_it_was_run": "as §1"}, "[6]": {"system": "CREB-binding protein/Histone acetyltransferase p300/Cellular tumor antigen p53 (Homo sapiens), P04637+Q09472+Q92793 [Y220C]", "assay": "AceTAC activity at FLAG-tagged p53Y220C mutant (unknown origin) expressed in human NCI-H1299 cells expressing p300/CBP assessed as downregulation of SLC7A11 mRNA expression at 3 uM incubated for 24 hrs by RT-PCR analysis", "type": "cell-based", "how_it_was_run": "as §1"}, "BXPC-3": {"system": "BXPC-3", "assay": "Antiproliferative activity against human BXPC-3 cells harboring p53Y220C mutant assessed as inhibition of cell growth incubated for 72 hrs by WST-8 assay", "type": "functional", "how_it_was_run": "(§2)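 BxPC3 or NUGC-3 cells were treated with DMSO or compound over a concentration range for 72 h before the viability read-out. Values are mean ± SD of technical triplicates from three biological experiments.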"}, "NUGC-3": {"system": "NUGC-3", "assay": "Antiproliferative activity against human NUGC-3 cells harboring p53Y220C mutant assessed as inhibition of cell growth incubated for 72 hrs by WST-8 assay", "type": "functional", "how_it_was_run": "as §2"}, "[7]": {"system": "CREB-binding protein/Histone acetyltransferase p300/Cellular tumor antigen p53 (Homo sapiens), P04637+Q09472+Q92793 [Y220C]", "assay": "AceTAC activity at p53Y220C mutant in human NUGC-3 cells expressing p300/CBP assessed as increase in p53 acetylation at lysine 382 residue incubated for 24 hrs by western blot analysis", "type": "cell-based", "settings": "dose 1-10 µM", "how_it_was_run": "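BxPC3 or NUGC-3 cells, which express p53Y220C endogenously, were treated with DMSO or compound at 1, 3 or 10 μM for 24 h. Lysates were Western blotted for p53 and p53K382ac, with vinculin as loading control. Representative of two independent experiments.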"}, "PNT2": {"system": "PNT2", "assay": "Cytotoxicity against human PNT2 cells assessed as inhibition of cell growth incubated for 72 hrs by WST-8 assay", "type": "toxicity, cell-based", "settings": "pnt2, 72 h", "how_it_was_run": "(§3)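 U2OS (WT p53) or normal prostate PNT2 cells were treated for 72 h at the indicated concentrations. Viability is mean ± SD of technical triplicates from two biological experiments.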"}, "[8]": {"assay": "Cytotoxicity against human U2OS cells harboring wild type p53 assessed as inhibition of cell growth at 10 uM incubated for 72 hrs by WST-8 assay", "type": "toxicity, cell-based", "how_it_was_run": "as §3"}, "[9]": {"assay": "Cytotoxicity against human PNT2 cells assessed as inhibition of cell growth at 10 uM incubated for 72 hrs by WST-8 assay", "type": "toxicity, cell-based", "how_it_was_run": "as §3"}, "[10]": {"assay": "Toxicity in Swiss albino mouse assessed as tolerability at 50 mg/kg, ip measured for 8 hrs", "type": "organism-based", "settings": "in vivo"}}, "note": "Calls of active or inactive are those of the source. No cut-off for these calls is given here."}
{"smiles": "CCn1c2ccc(CNCCOCCOCCOCCC(=O)NCCOc3ccc(CCc4nc5cc(-c6c(C)noc6C)ccc5n4CCN4CCOCC4)cc3F)cc2c2ccc(-c3cc(C)cs3)cc21", "values": [{"measurement": "Activity", "setting": "[1]", "value": "inactive"}, {"measurement": "Activity", "setting": "[2]", "value": "inactive"}, {"measurement": "Activity", "setting": "[3]", "value": "inactive"}, {"measurement": "Activity", "setting": "NCI-H1299", "value": "inactive"}, {"measurement": "Activity", "setting": "[4]", "value": "Active"}, {"measurement": "Activity", "setting": "[5]", "value": "Active"}, {"measurement": "Activity", "setting": "[6]", "value": "Active"}, {"measurement": "GI50", "setting": "BXPC-3", "value": 2.16, "unit": "µM"}, {"measurement": "GI50", "setting": "NUGC-3", "value": 1.83, "unit": "µM"}, {"measurement": "Activity", "setting": "[7]", "value": "Dose-Dependent Effect"}, {"measurement": "GI50", "setting": "PNT2", "value": "> 10", "unit": "µM"}, {"measurement": "inhibition at 72 h, 10 µM", "setting": "[8]", "value": 30, "unit": "%"}, {"measurement": "inhibition at 72 h, 10 µM", "setting": "[9]", "value": "~30", "unit": "%"}, {"measurement": "Activity", "setting": "[10]", "value": "Non-Toxic"}]}
